Test results taken from ChEMBL document CHEMBL3244326, “Synthesis and antiviral activity of certain thiazole C-nucleosides” (J Med Chem, 1977).
Calls of active or inactive are those of the source. The rule behind the calls is not given here.

Legend:
[1] = tested on: Human respirovirus 1; experiment: Antiviral activity against type 1 parainfluenza virus infected in mouse assessed as mouse mean death day at 49.5 mg/kg, po thrice a day for 8 days after 1 hr viral infection (reference value: 8.9 days); assay type: functional
[2] = tested on: Mus musculus; experiment: Toxicity in mouse assessed as survival at 99 mg/kg, po; assay type: organism-based; parameters: dose 99 mg/kg, route oral; settings: in vivo
Method in brief: (§1)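 Uninfected toxicity-control mice, 5 per dose, received compound by the oral route alongside the infected groups. Survivors/total recorded, and weight gain was observed.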

[3] = tested on: Human respirovirus 1; experiment: Antiviral activity against type 1 parainfluenza virus infected in mouse assessed as mouse mean death day at 99 mg/kg, po thrice a day for 8 days after 1 hr viral infection (reference value: 8.9 days); assay type: functional
[4] = tested on: Ehrlich; experiment: Inhibition of purine nucleotide biosynthesis in mouse Ehrlich ascites tumor cells assessed as inhibition of [14C]hypoxanthine into adenine nucleotides at 1 mM after 60 mins incubation; assay type: functional; settings: 1 h
Method in brief: (§2)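 Ehrlich ascites tumor cell suspensions preincubated at 37 °C for 20 min with or without 1 mM compound. [14C]Hypoxanthine (55 µCi/µmol) then added to a final 0.1 mM, followed by 60 min more incubation. Adenine (AMP+ADP+ATP) and guanine (GMP+GDP+GTP) nucleotides separated by TLC on PEI-cellulose; % inhibition of label incorporation.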

[5] = tested on: KB; experiment: Antiviral activity against type 13 rhinovirus infected in human KB cells assessed as reduction in cytopathic effect after 72 hrs incubation; assay type: functional, cell-based; settings: Human rhinovirus A13
Method in brief: (§3)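 Human nasopharyngeal carcinoma (KB) cells infected with virus and tested at compound concentrations of 1000 to 1 ug/ml. After 72 h incubation at 37 °C, inhibition of viral cytopathic effect was scored by observation and expressed as a virus rating (VR). Values are the average of one to five tests.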

[6] = tested on: Ehrlich; experiment: Inhibition of purine nucleotide biosynthesis in mouse Ehrlich ascites tumor cells assessed as inhibition of [14C]hypoxanthine into guanine nucleotides at 1 mM after 60 mins incubation; assay type: functional; settings: 1 h; method in brief: as §2
[7] = tested on: Human alphaherpesvirus 1; experiment: Antiviral activity against type 1 herpes simplex virus type 1 infected in human KB cells assessed as reduction in cytopathic effect after 72 hrs incubation; assay type: functional, organism-based; method in brief: as §3
[8] = tested on: Human respirovirus 1; experiment: Antiviral activity against type 1 parainfluenza virus infected in mouse assessed as mouse survival at 38.8 mg/kg, po thrice a day for 8 days after 1 hr viral infection; assay type: functional, organism-based; parameters: dose 38.8 mg/kg
Method in brief: (§4)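 Sendai (type 1 parainfluenza) virus given intranasally to female mice (18-20 g). Oral dosing three times daily for 8 days, beginning 1 h post-inoculation; 10 infected mice per dose, with a carboxymethylcellulose placebo group. Survivors/total counted, with p values for the survivor increase.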

[9] = tested on: Human respirovirus 1; experiment: Antiviral activity against type 1 parainfluenza virus infected in mouse assessed as mouse mean death day at 38.8 mg/kg, po thrice a day for 8 days after 1 hr viral infection (reference value: 8.9 days); assay type: functional
[10] = tested on: Human respirovirus 1; experiment: Antiviral activity against type 1 parainfluenza virus infected in mouse assessed as mouse mean death day at 155 mg/kg, po thrice a day for 8 days after 1 hr viral infection (reference value: 8.9 days); assay type: functional
[11] = tested on: Mus musculus; experiment: Toxicity in mouse assessed as survival at 155 mg/kg, po; assay type: organism-based; parameters: dose 155 mg/kg, route oral; settings: in vivo; method in brief: as §1
[12] = tested on: Human respirovirus 1; experiment: Antiviral activity against type 1 parainfluenza virus infected in mouse assessed as mouse mean death day at 77.5 mg/kg, po thrice a day for 8 days after 1 hr viral infection (reference value: 8.9 days); assay type: functional
[13] = tested on: Mus musculus; experiment: Toxicity in mouse assessed as survival at 77.5 mg/kg, po; assay type: organism-based; parameters: dose 77.5 mg/kg, route oral; settings: in vivo; method in brief: as §1
[14] = tested on: Human respirovirus 1; experiment: Antiviral activity against type 1 parainfluenza virus infected in mouse assessed as mouse survival at 155 mg/kg, po thrice a day for 8 days after 1 hr viral infection; assay type: functional, organism-based; parameters: dose 155 mg/kg; method in brief: as §4
[15] = tested on: Human respirovirus 1; experiment: Antiviral activity against type 1 parainfluenza virus infected in mouse assessed as mouse survival at 77.5 mg/kg, po thrice a day for 8 days after 1 hr viral infection; assay type: functional, organism-based; parameters: dose 77.5 mg/kg; method in brief: as §4
[16] = tested on: Human respirovirus 1; experiment: Antiviral activity against type 1 parainfluenza virus infected in mouse assessed as mouse mean death day at 52 mg/kg, po thrice a day for 8 days after 1 hr viral infection (reference value: 8.9 days); assay type: functional
[17] = tested on: Mus musculus; experiment: Toxicity in mouse assessed as survival at 104 mg/kg, po; assay type: organism-based; parameters: dose 104 mg/kg, route oral; settings: in vivo; method in brief: as §1
[18] = tested on: Human respirovirus 1; experiment: Antiviral activity against type 1 parainfluenza virus infected in mouse assessed as mouse mean death day at 26 mg/kg, po thrice a day for 8 days after 1 hr viral infection (reference value: 8.9 days); assay type: functional
[19] = tested on: Human respirovirus 1; experiment: Antiviral activity against type 1 parainfluenza virus infected in mouse assessed as mouse survival at 104 mg/kg, po thrice a day for 8 days after 1 hr viral infection; assay type: functional, organism-based; parameters: dose 104 mg/kg; method in brief: as §4
[20] = tested on: Human respirovirus 1; experiment: Antiviral activity against type 1 parainfluenza virus infected in mouse assessed as mouse mean death day at 104 mg/kg, po thrice a day for 8 days after 1 hr viral infection (reference value: 8.9 days); assay type: functional

NC(=O)c1ncn([C@@H]2O[C@H](CO)[C@@H](O)[C@H]2O)n1 [RIBAVIRIN]
Time [1]: 12 days
Activity [2]: Non-toxic
Time [3]: 10 days

NC(=S)c1csc([C@@H]2O[C@H](CO)[C@@H](O)[C@H]2O)n1
inhibition at 1000 µM [4]: 0%
Activity [5]: inactive
inhibition at 1000 µM [6]: 12%
Activity [7]: inactive

CC(=O)OC[C@H]1O[C@@H](c2nc(C(N)=O)cs2)[C@H](OC(C)=O)[C@@H]1OC(C)=O
Survival [8]: Active
Time [9]: 11 days
inhibition at 1000 µM [4]: 0%
Time [10]: 8.6 days
Activity [11]: Non-toxic
Time [12]: 11.9 days
Activity [13]: Non-toxic
Survival [14]: Active
Activity [5]: inactive
Survival [15]: Active
inhibition at 1000 µM [6]: 42%
Activity [7]: Active

NC(=O)c1csc([C@@H]2O[C@H](CO)[C@@H](O)[C@H]2O)n1 [TIAZOFURIN]
inhibition at 1000 µM [4]: 0%
Time [16]: 11 days
Activity [17]: Non-toxic
Time [18]: 10.9 days
Activity [5]: Active
Survival [19]: Active
Time [20]: 12.3 days
inhibition at 1000 µM [6]: 69%
Activity [7]: Active

NC(=O)c1csc(-c2ccc(CO)o2)n1
inhibition at 1000 µM [4]: 0%
Activity [5]: inactive
inhibition at 1000 µM [6]: 0%
Activity [7]: inactive

C[C@H]1O[C@@H](c2nc(C(N)=O)cs2)[C@H](O)[C@@H]1O
inhibition at 1000 µM [4]: 0%
Activity [5]: inactive
inhibition at 1000 µM [6]: 0%
Activity [7]: inactive

NC(=O)c1cnc([C@@H]2O[C@H](CO)[C@@H](O)[C@H]2O)s1
inhibition at 1000 µM [4]: 1%
Activity [5]: inactive
inhibition at 1000 µM [6]: 6.8%
Activity [7]: inactive
